# In ChEMBL document CHEMBL2086359, “Tormentic acid derivatives: synthesis and apoptotic activity” (Eur J Med Chem, 2012):
# Calls of active or inactive are those of the source. The rule behind the calls is not given here.
# Assays:
# NIH3T3 = assay: Cytotoxicity against mouse NIH/3T3 cells after 96 hrs by SRB assay; assay type: cell-based
# Procedure, shortened: (§1)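 Monolayer cultures kept in RPMI 1640 with 10% heat-inactivated FBS and penicillin/streptomycin at 37 °C, 5% CO2. Exponentially growing cells were seeded and treated 24 h later with serial dilutions (0–30 µM) for 96 h, with DMSO or DMF at most 0.5% final. Cells were fixed with 10% TCA at 4 °C and stained with 0.4% SRB for about 30 min. Plates were washed with 1% acetic acid and the dye dissolved in 10 mM Tris base. Absorbance was read at 570 nm and survival taken relative to untreated controls. IC50 was estimated from dose–response curves, averaged from at least 5 independent experiments.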
# MCF7 = assay: Cytotoxicity against human MCF7 cells after 96 hrs by SRB assay; assay type: functional, cell-based; procedure, shortened: as §1
# DLD-1 = assay: Cytotoxicity against human DLD1 cells after 96 hrs by SRB assay; assay type: functional, cell-based; procedure, shortened: as §1
# [1] = Cytotoxicity against human A253 cells after 96 hrs by SRB assay; assay type: functional, cell-based; procedure, shortened: as §1
# A549 = assay: Cytotoxicity against human A549 cells after 96 hrs by SRB assay; assay type: functional, cell-based; procedure, shortened: as §1
# [2] = Cytotoxicity against human 518A2 cells after 96 hrs by SRB assay; assay type: functional, cell-based; procedure, shortened: as §1
# 518A2 = assay: Induction of apoptosis in human 518A2 cells after 24 to 48 hrs by DNA laddering assay; assay type: functional, cell-based
# Procedure, shortened: (§2)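 About 1×10^6 cells were grown in 25 cm2 flasks to 80% and exposed to compound-loaded medium for 24–48 h, with blank medium as control. Cells were collected from the supernatant (300 g, 4 °C), washed in PBS and lysed. Lysates were digested with RNase for 2 h at 37 °C, then with proteinase K for 12 h at 50 °C. DNA was run on agarose gel electrophoresis ([…], 2 h).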
# 8505C [3] = assay: Induction of apoptosis in human 8505C cells after 24 to 48 hrs by DNA laddering assay; assay type: functional, cell-based; procedure, shortened: as §2
# 8505C [4] = assay: Cytotoxicity against human 8505C cells after 96 hrs by SRB assay; assay type: functional, cell-based; procedure, shortened: as §1
# A2780 = assay: Cytotoxicity against human A2780 cells after 96 hrs by SRB assay; assay type: functional, cell-based; procedure, shortened: as §1
# [5] = Cytotoxicity against human WW030272 cells after 96 hrs by SRB assay; assay type: cell-based; procedure, shortened: as §1
# 8505C [6] = assay: Induction of apoptosis in human 8505C cells assessed as induction of cell death after 24 to 48 hrs by AO/PI exclusion dye assay; assay type: functional, cell-based
# Procedure, shortened: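 About 1×10^6 cells were grown in 25 cm2 flasks to 80% and given compound-loaded medium for 24–48 h, with blank medium as control. Cells were recovered from the supernatant (300 g, 4 °C), washed and resuspended in PBS. They were mixed 1:1 with AO/PI solution and viewed by fluorescence microscopy: green cells were scored as apoptotic, red as necrotic.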
Compound,IC50 (NIH3T3),IC50 (MCF7),IC50 (DLD-1),IC50 [1],IC50 (A549),IC50 [2],Activity (518A2),Activity (8505C [3]),IC50 (8505C [4]),IC50 (A2780),IC50 [5],Activity (8505C [6])
COC(=O)[C@]12CC[C@@H](C)[C@@](C)(O)[C@H]1C1=CC[C@@H]3[C@@]4(C)C[C@H](O)[C@H](O)C(C)(C)[C@@H]4CC[C@@]3(C)[C@]1(C)CC2,> 30 µmol,22.6 µmol,> 30 µmol,15.3 µmol,> 30 µmol,> 30 µmol,Active,Active,> 30 µmol,18.9 µmol,,
CC(=O)O[C@@H]1C[C@]2(C)[C@H]3CC=C4[C@H]5[C@](C(=O)O)(CC[C@@H](C)[C@@]5(C)O)CC[C@@]4(C)[C@]3(C)CC[C@H]2C(C)(C)[C@H]1O,> 30 µmol,25.3 µmol,> 30 µmol,> 30 µmol,> 30 µmol,> 30 µmol,Active,Active,> 30 µmol,24.3 µmol,,
COC(=O)[C@]12CC[C@@H](C)[C@@](C)(O)[C@H]1C1=CC[C@@H]3[C@@]4(C)C=C(O)C(=O)C(C)(C)[C@@H]4CC[C@@]3(C)[C@]1(C)CC2,> 30 µmol,26 µmol,> 30 µmol,> 30 µmol,> 30 µmol,17.2 µmol,Active,Active,25 µmol,> 30 µmol,,
COC(=O)[C@]12CC[C@@H](C)[C@@](C)(O)[C@H]1C1=CC[C@@H]3[C@@]4(C)C[C@@H](O)C(=O)C(C)(C)[C@@H]4CC[C@@]3(C)[C@]1(C)CC2,7.7 µmol,9.4 µmol,18 µmol,6.8 µmol,11.8 µmol,8.9 µmol,Active,Active,12.9 µmol,4.9 µmol,,
COC(=O)[C@]12CC[C@@H](C)[C@@](C)(O)[C@H]1C1=CC[C@@H]3[C@@]4(C)CC(=O)[C@H](OC(C)=O)C(C)(C)[C@@H]4CC[C@@]3(C)[C@]1(C)CC2,6.7 µmol,8.2 µmol,13.5 µmol,6.7 µmol,7.8 µmol,5.6 µmol,Active,Active,7 µmol,4.4 µmol,,
CC(=O)O[C@@H]1C[C@]2(C)[C@H]3CC=C4[C@H]5[C@](C(=O)O)(CC[C@@H](C)[C@@]5(C)O)CC[C@@]4(C)[C@]3(C)CC[C@H]2C(C)(C)[C@H]1OC(C)=O,32.3 µmol,20.4 µmol,> 30 µmol,27.3 µmol,> 30 µmol,> 30 µmol,Active,Active,> 30 µmol,17.6 µmol,,
COC(=O)[C@]12CC[C@@H](C)[C@@](C)(O)[C@H]1C1=CC[C@@H]3[C@@]4(C)CC(=O)[C@H](O)C(C)(C)[C@@H]4CC[C@@]3(C)[C@]1(C)CC2,19.2 µmol,28.7 µmol,> 30 µmol,,,> 30 µmol,Active,Active,> 30 µmol,17.8 µmol,,
COC(=O)[C@]12CC[C@@H](C)[C@@](C)(O)[C@H]1C1=CC[C@@H]3[C@@]4(C)C[C@@H](O)[C@@H](O)C(C)(C)[C@@H]4CC[C@@]3(C)[C@]1(C)CC2 [EUSCAPHIC ACID METHYL ESTER],> 30 µmol,17.8 µmol,35.8 µmol,16.4 µmol,30.6 µmol,27.7 µmol,Active,Active,29.3 µmol,12.8 µmol,23.4 µmol,
COC(=O)[C@]12CC[C@@H](C)[C@@](C)(O)[C@H]1C1=CC[C@@H]3[C@@]4(C)C[C@@H](O)[C@H](OC(=O)CCl)C(C)(C)[C@@H]4CC[C@@]3(C)[C@]1(C)CC2,4.2 µmol,6.9 µmol,6 µmol,4.1 µmol,10 µmol,5.5 µmol,Active,Active,7.5 µmol,4.1 µmol,,
CC(=O)O[C@H]1[C@H](O)C[C@]2(C)[C@H]3CC=C4[C@H]5[C@](C(=O)O)(CC[C@@H](C)[C@@]5(C)O)CC[C@@]4(C)[C@]3(C)CC[C@H]2C1(C)C,> 30 µmol,26.2 µmol,> 30 µmol,> 30 µmol,> 30 µmol,> 30 µmol,Active,Active,> 30 µmol,28.1 µmol,,
COC(=O)[C@]12CC[C@@H](C)[C@@](C)(O)[C@H]1C1=CC[C@@H]3[C@@]4(C)C[C@@H](OC(=O)CCl)[C@H](O)C(C)(C)[C@@H]4CC[C@@]3(C)[C@]1(C)CC2,2.1 µmol,2.6 µmol,3.7 µmol,4.6 µmol,9.7 µmol,4.5 µmol,Active,Active,4.6 µmol,2.6 µmol,,
CC1(C)CC[C@]2(C(=O)O)CC[C@]3(C)C(=CC[C@@H]4[C@@]5(C)C[C@@H](O)[C@H](O)C(C)(C)[C@@H]5CC[C@]43C)[C@@H]2C1,,,,,,,,,,,,Active
COC(=O)[C@]12CC[C@@H](C)[C@@](C)(O)[C@H]1C1=CC[C@@H]3[C@@]4(C)C[C@@H](OC(C)=O)C(=O)C(C)(C)[C@@H]4CC[C@@]3(C)[C@]1(C)CC2,25.1 µmol,14.8 µmol,28.2 µmol,18.5 µmol,31.3 µmol,28.9 µmol,Active,Active,> 30 µmol,9 µmol,,
